Test results from ChEMBL document CHEMBL1137243, “Design, synthesis, and antifungal activities in vitro of novel tetrahydroisoquinoline compounds based on the structure of lanosterol 14alpha-demethylase (CYP51) of fungi” (2006).
Values after ≈ are worked out from the molar mass of the structure shown.

Columns and labels:
Assay type in all cases: functional
Cryptococcus neoformans = experiment: Antifungal activity against Cryptococcus neoformans after 72 hrs
In short: (§1)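 Broth serial-dilution MIC in 96-well plates per NCCLS recommendations. Medium: RPMI 1640 buffered with 0.165 M MOPS. Strains were from ATCC or clinical isolates. Compounds were dissolved in DMSO and serially diluted in growth medium. Yeasts were incubated at 35 °C, read at 24 h for Candida and 72 h for C. neoformans. MIC is the lowest concentration giving ≥80% growth inhibition versus control (turbidity).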

Aspergillus fumigatus = experiment: Antifungal activity against Aspergillus fumigatus after 7 days; settings: 168 h
In short: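 Filamentous-fungus MIC was determined by serial dilution in 96-well plates per NCCLS, using RPMI 1640 buffered with 0.165 M MOPS. Strains were ATCC or clinical isolates. Compounds in DMSO were diluted in growth medium. Growth was read at 7 days. MIC is the lowest concentration producing ≥80% inhibition of turbidity compared with control.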

Trichophyton rubrum = experiment: Antifungal activity against Trichophyton rubrum after 7 days; settings: 168 h
In short: (§2)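 Dermatophytes were tested by NCCLS-based broth serial dilution in 96-well plates. Medium: RPMI 1640 with 0.165 M MOPS. Isolates were from ATCC or clinical sources. Compounds in DMSO were serially diluted in medium. Incubation was at 28 °C with the read at 7 days. MIC is the lowest concentration giving ≥80% turbidity reduction relative to the growth control.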

Microsporum canis = experiment: Antifungal activity against Microsporum canis after 7 days; settings: 168 h; in short: as §2
Candida albicans = experiment: Antifungal activity against Candida albicans after 24 hrs; in short: as §1
Candida parapsilosis = experiment: Antifungal activity against Candida parapsilosis after 24 hrs; settings: Lodderomyces parapsilosis; in short: as §1

SMILES	MIC80 (Cryptococcus neoformans) [µg/mL]	MIC80 (Aspergillus fumigatus) [µg/mL]	MIC80 (Trichophyton rubrum) [µg/mL]	MIC80 (Microsporum canis) [µg/mL]	MIC80 (Candida albicans) [µg/mL]	MIC80 (Candida parapsilosis) [µg/mL]
CCCCCCCCCCN1CCc2cc(O)c(O)cc2C1	3.12 (≈ 10.2 µM)	50 (≈ 164 µM)	3.12 (≈ 10.2 µM)	12.5 (≈ 40.9 µM)	100 (≈ 327 µM)	12.5 (≈ 40.9 µM)
CCCCCCCCCCCCN1CCc2cc(O)c(O)cc2C1	6.25 (≈ 18.7 µM)	50 (≈ 150 µM)	12.5 (≈ 37.5 µM)	12.5 (≈ 37.5 µM)	50 (≈ 150 µM)	50 (≈ 150 µM)
CCCCCCCCCCCCCCCCN1CCc2cc(O)c(O)cc2C1	100 (≈ 257 µM)	200 (≈ 513 µM)	200 (≈ 513 µM)	> 200	> 200	100 (≈ 257 µM)
CCCCCCCCN1CCc2cc(O)c(O)cc2C1	100 (≈ 360 µM)	> 200	50 (≈ 180 µM)	50 (≈ 180 µM)	> 200	100 (≈ 360 µM)
CCCCCCN1CCc2cc(O)c(O)cc2C1	100 (≈ 401 µM)	> 200	> 200	> 200	> 200	100 (≈ 401 µM)
CCCCCN1CCc2cc(O)c(O)cc2C1	100 (≈ 425 µM)	> 200	> 200	> 200	> 200	100 (≈ 425 µM)
CCCCCCCN1CCc2cc(O)c(O)cc2C1	100 (≈ 380 µM)	> 200	> 200	> 200	> 200	100 (≈ 380 µM)
CCCCCCCCCCCCCCN1CCc2cc(O)c(O)cc2C1	6.25 (≈ 17.3 µM)	> 200	25 (≈ 69.1 µM)	12.5 (≈ 34.6 µM)	50 (≈ 138 µM)	50 (≈ 138 µM)
CCCCCCCCCN1CCc2cc(O)c(O)cc2C1	25 (≈ 85.8 µM)	200 (≈ 686 µM)	12.5 (≈ 42.9 µM)	50 (≈ 172 µM)	200 (≈ 686 µM)	25 (≈ 85.8 µM)
OC(Cn1cncn1)(Cn1cncn1)c1ccc(F)cc1F [FLUCONAZOLE]	6.25 (≈ 20.4 µM)	> 200	25 (≈ 81.6 µM)	100 (≈ 327 µM)	1.56 (≈ 5.1 µM)	50 (≈ 163 µM)
